Source: PubChem BioAssay (several laboratories)
The list is not random: actives were taken first. Their share in the collection is about 11%.
WT yeast gro inh = growth inhibition of WT strain, primary screen, mitochondrial fusion inhibitor project, WT and mutant strains, chemical genetic. mitochondrial fusion phenotypic screen. actives 2.1% (n = 190,000). inhibition, % at 10 µM; in the data active = inhibition above about 58%; tested in S. cerevisiae
Diaph inh CS = diaphorase inhibitors and chemical oxidizers, primary screen, counter-screen for diaphorase-coupled primary assays, biochemical, uHTS, resorufin fluorescence. diaphorase resazurin-to-resorufin fluorescence, NADH, 16 min; bacterial (C. kluyveri) enzyme, not human. inhibition, % at 20 µM. actives 0.69% (n = 190,000). AID 1217, 2008;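 active = primary screen inhibition at 20 µM above a set limit, cut at about 50% in these data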;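 also: plate controls were DMSO with full reaction for no effect and wells lacking NADH for full effect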
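Test system: diaphorase enzyme from Clostridium kluyveri; amount: diaphorase at 0.14 U/mL in enzyme working solution; detection: fluorescence of resorufin formed from resazurin, Ex 544/Em 590 nm; times: reaction incubation of 16 min at room temperature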
Lmaj promast = Leishmania major promastigote growth inhibition, primary screen; actives 9% (n = 200,000); Leishmania major promastigotes, resazurin fluorescence viability; inhibition, % at 10 µM;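 also: promastigotes grown with compound for 44 hours at 28 °C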
Diaph act CS = compounds boosting diaphorase resazurin reduction – biochemical, uHTS, resorufin fluorescence, counter-screen for diaphorase-coupled primary assays, primary screen; activation factor at 20 µM; actives 0.005% (n = 190,000); AID 1229, 2008; Diaphorase/resazurin coupled assay, 16 min; stronger effect = higher value; 1 = vehicle wells, 0 = NADH-free wells;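 active = diaphorase activity raised at least twofold by the compound at 20 µM; inactive = activation factor below 2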
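Test system: Clostridium kluyveri diaphorase, purified enzyme. Buffer or medium: 50 mM HEPES pH 7.4 buffer plus MgCl2 and Tween 20. Also added: 0.114 mM NADH and 0.1 mM resazurin, final amounts. Dosing: compound 20 µM once, DMSO 1%. Schedule: 16 min enzyme reaction, ambient temperature. Detection: fluorescence of resorufin, 544 nm excitation, 590 nm emission.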
G6PDH counter = L. mesenteroides G6PDH inhibitors, counter-screen for G6PDH-coupled screening assays, biochemical, Leuconostoc mesenteroides enzyme. glucose-6-phosphate dehydrogenase [Leuconostoc mesenteroides]. Purified L. mesenteroides G6PDH, diaphorase/resazurin coupled fluorescence, 45 min. inhibition, % at 5 µM. actives 0.12% (n = 200,000). AID 1020, 2008
Active calls of the source: *. Rule as the data show it, unless noted: active = inhibition above about 50%; inactive = the rest.

SMILES	WT yeast gro inh	Diaph inh CS	Lmaj promast	Diaph act CS	G6PDH counter
CCCC(C)C(=O)Nc1nc(C)c(-c2csc(Nc3cc(OC)ccc3OC)n2)s1 (configuration not stated)	25	25	84*	0.8	9
COCCNC(=O)Cn1cc(C(=S)N2CCOCC2)c2ccccc21	-5	6	-4	0.9	9
CN(C)S(=O)(=O)c1ccc(C(=O)N2CCN(S(=O)(=O)c3cccs3)CC2)cc1	-5	0	75*	1	6
CCCCC(=O)NC1(C(F)(F)F)C(=O)N(CC(C)C)C2=C1C(=O)CC(C)(C)C2 (configuration not stated)	0	16	-1	0.8	3
COCCN=c1scc(-c2cccs2)n1/N=C/c1ccc(O)c(O)c1O	3	69*	-10	0.3	-7
CSc1ccc(CN2CCN(Cc3ccc([N+](=O)[O-])cc3)CC2)cc1	36	13	91*	0.9	2
O=C(CSc1ncnc2c1oc1ccccc12)Nc1nc2ccccc2s1	-18	21	-4	0.8	-59
Cc1ccc(NC(=O)Cn2cnc3c(nnn3Cc3ccc(F)cc3)c2=O)cc1	-5	-1	-8	1	1
O=C(CCC(=O)N1CCN(S(=O)(=O)c2ccc(Cl)cc2)CC1)Nc1ccc(Cl)cc1Cl	41	27	5	0.7	-2
CCN(CC)C(=O)CSc1nnc(CNc2ccc(F)cc2)n1-c1ccccc1	-7	7	-1	0.9	6
CCN=c1scc(-c2ccco2)n1/N=C/c1ccc(OC)c(O)c1	59*	13	-9	0.9	-3
CCCN1CCN(C(=O)c2cn(CC(C)C)c(=O)c3cc(OC)c(OC)cc23)CC1	7	18	5	0.8	5
OC(COc1ccccc1)CN1CCOCC1 (configuration not stated)	-16	6	-1	0.9	2
CCn1c(SCC(=O)Nc2ccccc2N2CCOCC2)nnc1-c1ccccc1	14	14	2	0.9	11
CC(C)=CCCC(C)CN1CCC(N2CCC(C(=O)N3CCOCC3)CC2)CC1 (configuration not stated)	-6	14	96*	0.9	4
CCCCNC(=S)N/N=C/c1ccc(C#N)cc1	5	0	-3	1	6
C=CCN1C(=O)/C(=C2/Sc3ccc(OC)cc3N2C)SC1=Nc1cccc(O)c1	5	3	13	1	8
Fc1cccc(Cl)c1CNCc1ccccc1Cl	-3	22	-2	0.8	-1
COc1ccc(CN(C(=O)c2nsc(Cl)c2Cl)C(C(=O)NC2CCCC2)c2ccc(C)cc2)cc1 (configuration not stated)	40	15	71*	0.9	-15
CC1(C)CC(=O)C2=C(C1)NC1=C(C(=O)c3ccccc31)C2c1ccc(Cl)cc1 (configuration not stated)	12	21	60*	0.8	17
CCOC(=O)c1c(NC(=O)C2=C(C)NC(=S)NC2c2ccc(C)cc2)sc(C)c1C (configuration not stated)	8	8	81*	0.9	1
Cc1ccc(Cn2c(NS(=O)(=O)c3ccccc3)nc3ccccc32)cc1	31	22	11	0.8	8
O=C(Nc1ccc(Cl)cc1F)C1CCN(S(=O)(=O)c2cccnc2)CC1	13	18	73*	0.8	5
COCc1cc(=O)[nH]c(Nc2nc(C)c3ccccc3n2)n1	-1	10	79*	0.9	-3
Cc1ccc(N=Nc2ccc(O)c3ncccc23)cc1	64*	5	100*	0.9	4
Cc1c(C(=O)NCCSCc2ccc(Cl)cc2Cl)cccc1[N+](=O)[O-]	69*	9	-4	0.9	8
Cc1cc(NC(=O)C2C3C(=O)N(CC4CCCO4)C(C(=O)NCc4ccccc4)C34C=CC2(C)O4)no1 (configuration not stated)	-10	2	-6	1	-4
COc1cc(C(=O)Nc2ccc(S(=O)(=O)Nc3ncccn3)cc2)c([N+](=O)[O-])cc1OC	-14	29	-7	0.7	3
COc1ccc(-c2cn3c(C)c(C(=O)Nc4cccc(NC(C)=O)c4)sc3n2)cc1	15	9	12	0.9	7
